The values that follow come from paper PMC11926516 (Small Methods, 2024).

Read-outs that look alike come from different tables or passages of the source.

The test system of series [1] is HUVEC monolayers. It counts as cell-based, human. As to conditions: 0.1 h after MDS stimulation (1 mA/cm^2 for 7 min).
For series [2], the system named is OVX OP rat models. The experiment in a line: Histology of distal femurs. It counts as in vivo, Sprague–Dawley rats. Summed up:
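Female Sprague–Dawley rats, 12 weeks old, under pentobarbital anaesthesia. Bilateral ovariectomy via dorsal midline incision; sham rats had matching adipose tissue removed. Rats received PBS or PTH by different delivery methods for 4 weeks. Distal femurs were decalcified 3 weeks, paraffin-embedded and serially sectioned. Stains: H&E, Masson, TRAP kit, and IHC for Col1 (1:100), Ocn (1:200) and Ctsk (1:50). Positive cells per bone surface counted, n = 5, one-way ANOVA.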

For series [3], the system named is OVX OP rat models. The experiment in a line: Plasma bone turnover markers PINP and CTX-I by Elisa in OVX rats. The format is in vivo, Sprague–Dawley rats. As to conditions: n = 5.
The subject of series [4] is major organs (heart, lung, liver, kidney, spleen). The format is in vivo, rats. Summed up: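 Major organs (heart, lung, liver, kidney, spleen) were taken at the end of the treatment experiment. They were photographed and weighed (n = 3, one-way ANOVA), then paraffin-embedded, serially sectioned and H&E-stained.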
For series [5] the following is noted: post-SCI, cited from earlier work.
Setting [6] is: stated consistent with own SCI-PTH group.

Turning to `CC(=O)OCOC(=O)CN(CC(=O)OCOC(C)=O)c1ccccc1OCCOc1ccccc1N(CC(=O)OCOC(C)=O)CC(=O)OCOC(C)=O` [BAPTA‐AM], the “increase in intracellular SFs and disappearance of VE-cadherin fluorescence during the electro-stimulated phase” value (shortened to “increase”) in series [1] (inhibitor 20 µM) is “blocked”.
With `C[C@@H](N)[C@H]1CC[C@H](C(=O)Nc2ccncc2)CC1` [Y27632], in series [1] (inhibitor 15 µM), the “increase” value was “blocked”.
In the case of `N.N.N.N.N.N.N.N.N.N.N.N.N.N.[Cl-].[Cl-].[Cl-].[Cl-].[Cl-].[Cl-].[O-2].[O-2].[Ru+3].[Ru+3].[Ru+4]` [ruthenium red], the “increase” value in series [1] (inhibitor 20 µM) was “blocked”.
As to Human parathyroid hormone (1–34) [PTH], the “Ctsk+ and Trap+ osteoclasts per bone surface” value in series [2] (MDS-PTH group compared to SCI-PTH group, IHC and Trap staining, n = 5) is “dramatically fewer”. The “new bone formation (H&E and Masson's staining)” value in series [2] (MDS-PTH group compared to SCI-PTH group, OVX rats, 40 µg k^−1g once daily for one month) is reported as “significantly promoted”. For the same compound, the “Col+ and OCN+ osteoblasts per bone surface” value is “more” in series [2] (MDS-PTH group compared with OVX group, IHC, n = 5) and “more” in series [2] (SCI-PTH group compared with OVX group, IHC, n = 5). The “Col+ and OCN+ osteoblasts per bone surface, difference between delivery methods” value in series [2] (SCI-PTH versus MDS-PTH groups, IHC, n = 5) is “no significant difference”. For the same compound, the “bone formation marker PINP” value in series [3] (MDS-PTH group compared to OVX group) and in series [3] (SCI-PTH group compared to OVX group) was “increased notably” each time. Moreover, in series [3] (MDS-PTH group compared to SCI-PTH group), the “bone resorption marker CTX-I” value was “significantly lower”. In addition, the “bone formation marker PINP, difference between delivery methods” value in series [3] (SCI-PTH versus MDS-PTH groups) is listed as “no significant difference”. Also, the “histopathological analysis of visceral organs” value in series [4] (MDS-PTH group after one month of PTH treatment, H&E) is on record as “no structural disruption”. Besides, the “appearance or weight of major organs” value in series [4] (MDS-PTH group compared to SCI-PBS and SCI-PTH groups after one month of PTH treatment, n = 3) was “no significant difference”. In series [5], the subcutaneous residue entry was “approximately 20%”. Also, in series [5] (setting [6]), the elimination time was 4 h. The “time to plasma Cmax” value in series [5] (setting [6]) was 30 min.
